Calls of active or inactive are those of the source. The rule behind the calls is not given here.
Tests used:
Aorta [1] = assay: Vasorelaxant activity in Wistar rat endothelium-intact thoracic aortic ring assessed as inhibition of noradrenaline-induced contraction treated after noradrenaline challenge measured after 60 mins; format: functional, tissue-based; conditions: 1 h
Procedure, shortened: (§1)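 Thoracic aorta came from male Wistar rats (250–350 g), cleaned and cut into 4–5 mm rings. Endothelium was rubbed off some rings with forceps and its absence confirmed by no relaxation to carbachol. Rings were washed every 30 min for 2 h, pre-contracted with noradrenaline (0.1), then given the test agent cumulatively. Concentration-response curves (n=5–6, mean ± SEM) were fitted nonlinearly to give EC50.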

Aorta [2] = assay: Vasorelaxant activity in Wistar rat endothelium-denuded thoracic aortic ring assessed as inhibition of noradrenaline-induced contraction treated after noradrenaline challenge measured after 60 mins; format: functional, tissue-based; procedure, shortened: as §1
Rattus norvegicus [3] = assay: Antihypertensive activity in SHR rat assessed as moderate decrease in systolic blood pressure at 50 mg/kg, po after 6 hrs; conditions: Artery
Aorta [4] = assay: Ratio of pimobendan EC50 to compound EC50 for vasorelaxant activity in pre-contracted Wistar rat endothelium-intact thoracic aortic ring; format: functional
Rattus norvegicus [5] = assay: Antihypertensive activity in po dosed SHR rat assessed as decrease in systolic blood pressure after 6 hrs; format: functional, organism-based; conditions: Artery
Rattus norvegicus [6] = assay: Antihypertensive activity in SHR rat assessed as moderate decrease in systolic blood pressure at 50 mg/kg, po after 6 hrs; format: functional, organism-based; set-up: dose 50 mg/kg; conditions: Artery
Rattus norvegicus [7] = assay: Antihypertensive activity in SHR rat assessed as sustained decrease in systolic blood pressure at 100 mg/kg, po after 6 hrs; format: functional, organism-based; set-up: dose 100 mg/kg; conditions: Artery
Rattus norvegicus [8] = assay: Antihypertensive activity in SHR rat assessed as effect on heart rate at 50 mg/kg, po after 6 hrs; format: functional, organism-based; set-up: dose 50 mg/kg
Rattus norvegicus [9] = assay: Antihypertensive activity in SHR rat assessed as effect on heart rate at 100 mg/kg, po after 6 hrs; format: functional, organism-based; set-up: dose 100 mg/kg
Rattus norvegicus [10] = assay: Antihypertensive activity in SHR rat assessed as effect on heart rate at 25 mg/kg, po after 6 hrs; format: functional, organism-based; set-up: dose 25 mg/kg
Rattus norvegicus [11] = assay: Antihypertensive activity in SHR rat assessed as decrease in systolic blood pressure at 25 mg/kg, po after 6 hrs; format: functional, organism-based; set-up: dose 25 mg/kg; conditions: Artery
[12] = Rattus norvegicus, Wistar, Aorta, 1 h
[13] = Rattus norvegicus, Wistar, Aorta, 1 h, read-out: EC50

EC50 (Aorta [1]) | EC50 (Aorta [2]; [13]) | SMILES | Emax (Aorta [1]) | Emax (Aorta [2]; [12]) | further results
3.18 µM | 15 µM | O=[N+]([O-])c1ccccc1-c1nc2cc(C(F)(F)F)ccc2[nH]1 | 93.2% | 85.3% | 
524 µM | 524 µM | CCCOc1ccc(-c2nc3cc(C(F)(F)F)ccc3[nH]2)cc1 | 51% | 19% | 
210 µM | 575 µM | COc1ccccc1-c1nc2cc(C(F)(F)F)ccc2[nH]1 | 75.1% | 45.7% | 
548 µM | 549 µM | CCOc1ccccc1-c1nc2cc(C(F)(F)F)ccc2[nH]1 | 91% | 19.8% | 
3.71 µM | 15 µM | CCOc1ccccc1-c1nc2cc([N+](=O)[O-])ccc2[nH]1 | 84.8% | 46.4% | 
369 µM | 468 µM | FC(F)(F)c1ccc2[nH]c(-c3ccccc3)nc2c1 | 91.2% | 75.6% | 
34.8 µM | 140 µM | COc1cc(-c2nc3cc(C(F)(F)F)ccc3[nH]2)ccc1O | 99.5% | 97.7% | 

Further lines, the compound ahead of its results:

SMILES | EC50 (Aorta [1]) | EC50 (Aorta [2]; [13]) | Emax (Aorta [1]) | Emax (Aorta [2]; [12]) | further results
CC(C)Oc1ccccc1-c1nc2cc([N+](=O)[O-])ccc2[nH]1 | 4.89 µM | 14.1 µM | 80.7% | 31.7% | 
COc1ccc(-c2nc3cc([N+](=O)[O-])ccc3[nH]2)c(OC)c1OC | 3.23 µM | 43.6 µM | 90% | 58.9% | 
COc1ccc(-c2nc3cc(C4=NNC(=O)CC4C)ccc3[nH]2)cc1 (stereo not drawn) [PIMOBENDAN] | 4.67 µM |  | 93.2% |  | 
CN(C)c1ccc(-c2nc3cc(C(F)(F)F)ccc3[nH]2)cc1 | 550 µM | 550 µM | 63.2% | 30.9% | 
C[N+](C)(C)CCOC(N)=O.[Cl-] [CARBACHOL] | 0.51 µM |  | 106% |  | EC50 (Aorta [2]): Not Active; Emax (Aorta [2]): inactive
COc1ccc(-c2nc3cc([N+](=O)[O-])ccc3[nH]2)cc1OC | 2.5 µM | 302 µM | 75% | 36.3% | 
C[C@H](CS)C(=O)N1CCC[C@H]1C(=O)O |  |  |  |  | Activity (Rattus norvegicus [3]): Active
O=[N+]([O-])c1ccc2[nH]c(-c3ccccc3)nc2c1 | 4.93 µM | 35.1 µM | 73.8% | 60.5% | 
CCOC(=O)C1=C(C)NC(C)=C(C(=O)OC)C1c1cccc([N+](=O)[O-])c1 (stereo not drawn) [NITRENDIPINE] |  | 0.03 µM |  | 98.9% | 
FC(F)(F)c1ccc2[nH]c(-c3ccc4c(c3)OCO4)nc2c1 | 38.5 µM | 77.4 µM | 101% | 99.6% | 
COc1cc(-c2nc3cc([N+](=O)[O-])ccc3[nH]2)ccc1O | 1.81 µM | 19.5 µM | 91.7% | 55.2% | Ratio EC50 (Aorta [4]): 2.5; Activity (Rattus norvegicus [5]): Dose-dependent effect; Activity (Rattus norvegicus [6]): Active; Activity (Rattus norvegicus [7]): Active; Activity (Rattus norvegicus [8]): inactive; Activity (Rattus norvegicus [9]): inactive; Activity (Rattus norvegicus [10]): inactive; Activity (Rattus norvegicus [11]): inactive; Activity (Rattus norvegicus [3]): Active
Oc1ccc(-c2nc3cc(C(F)(F)F)ccc3[nH]2)cc1 | 219 µM | 219 µM | 51.1% | 37% | 

Reference: ChEMBL document CHEMBL1165919, “Synthesis, vasorelaxant activity and antihypertensive effect of benzo[d]imidazole derivatives” (Bioorg Med Chem, 2010)
